Measurements from ChEMBL document CHEMBL1132643, “Novel inhibitors of Erm methyltransferases from NMR and parallel synthesis” (J Med Chem, 1999).

Target: not listed separately
Test: The binding affinity towards ErmAM methylase identified by NMR

SMILES	Kd [µM]
Nc1nc(NC2CCCCC2)nc(-c2ccc(O)cc2)n1	310
Nc1nc(N)nc(N2CCCCC2)n1	5000
Nc1nc(N)nc(-c2ccc(O)cc2)n1	12000

Target: rRNA adenine N-6-methyltransferase (Bacillus subtilis, UniProt P13956)
Test: Inhibitory activity against ErmC methylase
Method in brief: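 ErmC′ (143 nM) preincubated with compound, in duplicate, 15 min at room temperature in 50 mM Tris pH 7.5, 40 mM KCl, 4 mM MgCl2, 10 mM DTT. Started with 250 nM S-adenosyl-L-[methyl-3H]methionine and 80 nM E. coli rRNA, 2 h room temperature. Stopped with 10% TCA/100 mM KCl, filtered, washed. Precipitated counts taken as percent inhibition versus no-inhibitor wells, and IC50 read from concentration curve.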

rRNA adenine N-6-methyltransferase (Bacillus subtilis, UniProt P13956), sequence (P13956 whole entry): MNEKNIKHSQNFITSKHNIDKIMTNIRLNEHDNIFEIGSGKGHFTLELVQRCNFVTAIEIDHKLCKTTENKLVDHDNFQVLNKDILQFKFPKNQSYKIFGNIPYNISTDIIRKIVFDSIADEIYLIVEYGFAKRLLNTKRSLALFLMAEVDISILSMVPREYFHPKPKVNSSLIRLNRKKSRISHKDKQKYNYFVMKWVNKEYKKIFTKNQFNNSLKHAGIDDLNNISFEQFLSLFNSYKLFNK

SMILES	Ki [µM]
C[C@@H](Nc1nc(N)nc(N2CCCCC2)n1)c1ccccc1	> 100
Nc1nc(Nc2ccccc2)nc(N2CCCCC2)n1	> 100
c1ccc2c(c1)CC(Nc1ncnc(N3CCCCC3)n1)C2	> 100
COc1ccc2c(c1)CC(Nc1nc(N)nc(N3CCCCC3)n1)C2 (configuration not stated)	75
Nc1nc(NC2CCc3ccccc32)nc(N2CCCCC2)n1 (configuration not stated)	> 100
Nc1nc(NC2Cc3ccccc3C2)cc(-c2ccc(NCCCc3ccccc3O)cc2)n1	12.5
Nc1nc(NC2Cc3ccc(F)cc3C2)nc(N2CCCCC2)n1 (configuration not stated)	37
Nc1nc(NC2CCCCC2)nc(N2CCCCC2)n1	> 100
Nc1nc(NCCCc2c(O)cc(Cl)cc2Cl)nc(NC2Cc3ccccc3C2)n1	> 100
Nc1nc(NC2Cc3ccccc3C2)nc(C2CCCCC2)n1	> 100
Nc1ccc(-c2nc(N)nc(NC3Cc4ccccc4C3)n2)cc1	> 50
Nc1nc(N2CCCCC2)nc(N2CCCCC2)n1	> 100
Nc1nc(NC2Cc3ccccc3C2)nc(N2CCC(C(=O)O)CC2)n1	> 100
Nc1cccc(-c2nc(N)nc(NC3Cc4ccccc4C3)n2)c1	10
Nc1nc(NC2Cc3ccccc3C2)nc(N2CCCC(CO)C2)n1 (configuration not stated)	> 100
Nc1nc(NC2Cc3ccccc3C2)nc(N2CCCCC2)n1	75
Oc1nc(NC2Cc3ccccc3C2)nc(N2CCCCC2)n1	> 100
Nc1ccc(-c2cc(NC3Cc4ccccc4C3)nc(N)n2)cc1	> 100
CN(c1nc(N)nc(N2CCCCC2)n1)C1CCCCC1	> 100
Nc1nc(NC2Cc3ccccc3C2)nc(N2CCC(CO)CC2)n1	75
CSc1nc(N)nc(NC2Cc3ccccc3C2)n1	> 100
Nc1nc(NC2Cc3ccccc3C2)nc(N2CCC(C(=O)NCCc3c[nH]c4ccccc34)CC2)n1	20
Nc1nc(NC2CCCCC2)nc(NC2Cc3ccccc3C2)n1	> 100

Target: not listed separately
Test: The binding affinity towards N-labeled Erythromycin-resistant ErmAM methylase evaluated by NMR
Method in brief: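 Uniformly 15N-labeled ErmAM, 0.3 mM in H2O/D2O 9:1 with 20 mM BisTris, 10 mM DTT, pH 6.5. Ligand added in perdeuterated DMSO. Sensitivity-enhanced 15N HSQC run at 30 °C with and without ligand, screening at 1.0 mM. KD from chemical shift changes versus ligand concentration, fit to a single-site model by least-squares grid search.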

SMILES	Kd [µM]
CSc1nc(N)nc(N)n1	1000
c1cnc2[nH]ccc2c1	1300

Target: T1, rRNA adenine N-6-methyltransferase (Streptococcus pneumoniae, UniProt P21236)
T1 sequence (P21236 whole entry): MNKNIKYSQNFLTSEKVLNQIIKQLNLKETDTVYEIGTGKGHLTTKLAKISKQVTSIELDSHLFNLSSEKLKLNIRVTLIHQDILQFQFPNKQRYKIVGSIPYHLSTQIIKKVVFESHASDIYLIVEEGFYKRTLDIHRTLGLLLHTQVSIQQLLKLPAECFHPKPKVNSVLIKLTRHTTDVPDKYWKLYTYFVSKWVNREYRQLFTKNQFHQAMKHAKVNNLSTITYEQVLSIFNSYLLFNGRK
Test: Inhibitory activity against ErmAM methylase
Method in brief: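 Radiometric methyltransferase assay in 50 mM Tris pH 7.5, 100 mM KCl, 4 mM MgCl2, 1 mM DTT with 95 nM ErmAM. Enzyme was preincubated with compound for 15 min at room temperature, in duplicate. Reaction was then started with 250 nM S-adenosyl-L-[methyl-3H]methionine and 80 nM E. coli rRNA and run 2 h at room temperature. It was stopped with 10% TCA/100 mM KCl on ice. TCA-precipitated counts were read after filtration. IC50 was taken from percent inhibition versus control plotted against concentration.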

SMILES	Ki [µM]
C[C@@H](Nc1nc(N)nc(N2CCCCC2)n1)c1ccccc1	> 100
Nc1nc(Nc2ccccc2)nc(N2CCCCC2)n1	> 100
c1ccc2c(c1)CC(Nc1ncnc(N3CCCCC3)n1)C2	> 75
COc1ccc2c(c1)CC(Nc1nc(N)nc(N3CCCCC3)n1)C2 (configuration not stated)	6
Nc1nc(NC2CCc3ccccc32)nc(N2CCCCC2)n1 (configuration not stated)	75
Nc1nc(NC2Cc3ccccc3C2)cc(-c2ccc(NCCCc3ccccc3O)cc2)n1	7.5
Nc1nc(NC2Cc3ccc(F)cc3C2)nc(N2CCCCC2)n1 (configuration not stated)	3
Nc1nc(NC2CCCCC2)nc(N2CCCCC2)n1	75
Nc1nc(NCCCc2c(O)cc(Cl)cc2Cl)nc(NC2Cc3ccccc3C2)n1	10
Nc1nc(NC2Cc3ccccc3C2)nc(C2CCCCC2)n1	25
Nc1ccc(-c2nc(N)nc(NC3Cc4ccccc4C3)n2)cc1	35
Nc1nc(N2CCCCC2)nc(N2CCCCC2)n1	> 100
Nc1nc(NC2Cc3ccccc3C2)nc(N2CCC(C(=O)O)CC2)n1	> 100
Nc1cccc(-c2nc(N)nc(NC3Cc4ccccc4C3)n2)c1	4
Nc1nc(NC2Cc3ccccc3C2)nc(N2CCCC(CO)C2)n1 (configuration not stated)	12.5
Nc1nc(NC2Cc3ccccc3C2)nc(N2CCCCC2)n1	8
Oc1nc(NC2Cc3ccccc3C2)nc(N2CCCCC2)n1	> 100
Nc1ccc(-c2cc(NC3Cc4ccccc4C3)nc(N)n2)cc1	75
CN(c1nc(N)nc(N2CCCCC2)n1)C1CCCCC1	> 100
Nc1nc(NC2Cc3ccccc3C2)nc(N2CCC(CO)CC2)n1	9
CSc1nc(N)nc(NC2Cc3ccccc3C2)n1	10
Nc1nc(NC2Cc3ccccc3C2)nc(N2CCC(C(=O)NCCc3c[nH]c4ccccc34)CC2)n1	2
Nc1nc(NC2CCCCC2)nc(NC2Cc3ccccc3C2)n1	> 100
Nc1ncnc2c1ncn2[C@@H]1O[C@H](CSCC[C@H](N)C(=O)O)[C@@H](O)[C@H]1O [S-ADENOSYLHOMOCYSTEINE]	40
